Measured values collected from several papers.
PADI2: Protein-arginine deiminase type-2 (PADI2, Homo sapiens, UniProt Q9Y2J8)
BRAF V600E: Serine/threonine-protein kinase B-raf (BRAF, Homo sapiens, UniProt P15056, V600E)
SMARCA2: SWI/SNF-related matrix-associated actin-dependent regulator of chromatin subfamily A member 2 (SMARCA2, Homo sapiens, UniProt P51531)
DRD2: D(2) dopamine receptor (DRD2, Homo sapiens, UniProt P14416)
Map2k4: Dual specificity mitogen-activated protein kinase kinase 4 (Map2k4, Mus musculus, UniProt P47809)
MAST1: Microtubule-associated serine/threonine-protein kinase 1 (MAST1, Homo sapiens, UniProt Q9Y2H9)
BPTF: Nucleosome-remodeling factor subunit BPTF (BPTF, Homo sapiens, UniProt Q12830)

SMILES | target | assay | system | conditions | quantity | result
N=C(CCl)NCCC[C@H](NC(=O)c1ccccc1)c1nn[nH]n1 | PADI2 | enzyme activity, inhibitor | – | – | kinact/KI | 14.5 M⁻¹ s⁻¹
CC(C)(C)c1nc(-c2cccc(NS(=O)(=O)c3c(F)cccc3F)c2F)c(-c2ccnc(N)n2)s1 | BRAF V600E | enzyme activity, inhibitor, ATP luminescence | – | 0.1 µM | inhibition | 58%
Oc1ccc(-c2nc(-c3ccncc3)c(-c3ccc(F)cc3)[nH]2)cc1 | SMARCA2 | thermal stability, DSF | – | 10 µM | ΔTm | 0.56 °C
Cc1ccc(C(CS(=O)(=O)c2ccccc2)=NNc2nc(C)c(N=Nc3ccccc3)s2)cc1 | BRAF V600E | enzyme activity, inhibitor, ATP luminescence | – | 10 nM | inhibition | 26%
NS(=O)(=O)c1ccc(Nc2nc(-c3ccc(F)cc3)c3ccccc3n2)cc1 | SMARCA2 | binding, competition with immobilised ligand | – | 1 µM | remaining binding | 74%
CN(C)/C=C1\CCCn2c1nc(=O)c1c(Cl)cccc12 | SMARCA2 | thermal stability, DSF | – | 100 µM | ΔTm | 0.49 °C
Cc1ccc(C(CS(=O)(=O)c2ccccc2)=NNc2nc(-c3ccc(OCCCCOc4ccc(-c5csc(NN=C(CS(=O)(=O)c6ccccc6)c6ccc(C)cc6)n5)cc4)cc3)cs2)cc1 | BRAF V600E | enzyme activity, inhibitor, ATP luminescence | – | 10 µM | inhibition | 91%
N=C(CF)NCCC[C@H](NC(=O)c1ccc(-c2ccccc2)cc1)c1nn[nH]n1 | PADI2 | enzyme activity, inhibitor | – | – | kinact/KI | 17.2 M⁻¹ s⁻¹
COc1ccc(S(N)(=O)=O)cc1C(=O)NCCCN1CCN(c2ccccc2OC)CC1 | DRD2 | enzyme activity, inhibitor | – | 10 µM | inhibition | 62.4%
N=C(CCl)NCCC[C@H](NC(=O)c1ccccc1C(=O)O)c1nn[nH]n1 | PADI2 | enzyme activity, inhibitor | – | – | kinact/KI | 162 M⁻¹ s⁻¹
CCC(CC)CC1CCn2c1nc(=O)c1c(Cl)cccc12 (racemic) | SMARCA2 | thermal stability, DSF | – | 100 µM | ΔTm | 1.33 °C
Cc1ccc(C(CS(=O)(=O)c2ccccc2)=NNc2nc(C)c(N=Nc3cccc(C)c3)s2)cc1 | BRAF V600E | enzyme activity, inhibitor, ATP luminescence | – | 10 µM | inhibition | 92%
CC(C)(C)C/C=C1\CCn2c1nc(=O)c1c(Cl)cccc12 | SMARCA2 | thermal stability, DSF | – | 100 µM | ΔTm | 1.61 °C
Nc1ncnc2occ(-c3ccc(NC(=O)Nc4cc(C(F)(F)F)ccc4F)cc3)c12 | Serine/threonine-protein kinase Nek5 (NEK5, Homo sapiens, UniProt Q6P3R8) | cell-free assay, inhibitor | – | 20 µM | remaining signal | 0.95%
CCC(C)/C=C1\CCn2c1nc(=O)c1c(Cl)cccc12 (centres unmarked) | SMARCA2 | thermal stability, DSF | – | 100 µM | ΔTm | 3.77 °C
Cc1ccc(C(CS(=O)(=O)c2ccccc2)=NN=C2N=C(c3ccc(C)cc3)CS2)cc1 | BRAF V600E | enzyme activity, inhibitor, ATP luminescence | – | 0.1 µM | inhibition | 43%
Cc1ccc(NC(=O)c2ccc(C)c(C(F)(F)F)c2)cc1C#Cc1nn(C2CCC(O)CC2)c2ncnc(N)c12 (centres unmarked) | Map2k4 | cell-free assay | – | 10 µM | remaining signal | 49%
Cc1ccc(C(CS(=O)(=O)c2ccccc2)=NNC(N)=S)cc1 | BRAF V600E | enzyme activity, inhibitor, ATP luminescence | – | 10 µM | inhibition | 88%
Fc1cccc(-n2cnc3c(NCc4nc5c(F)c(F)ccc5[nH]4)nc(N4CCOCC4)nc32)c1 | MAST1 | binding, competition with immobilised ligand | – | 10 µM | binding vs control | 23%

SMILES | target | assay | system | conditions | quantity | result
Cc1cnc(Nc2ccc(OCCN3CCCC3)cc2)nc1Nc1cccc(S(=O)(=O)NC(C)(C)C)c1 | BPTF | thermal stability, DSF | – | 10 µM | ΔTm | 0.8 °C
Cc1ccc(C(CS(=O)(=O)c2ccccc2)=NNC2=NC(=O)C(=NNc3ccc(Cl)cc3)S2)cc1 | BRAF V600E | enzyme activity, inhibitor, ATP luminescence | – | 10 nM | inhibition | 27%
Cc1ccc(Nc2nccc(N(C)c3ccc4c(C)n(C)nc4c3)n2)cc1S(N)(=O)=O | Tyrosine-protein kinase Blk (Blk, Mus musculus, UniProt P16277) | enzyme activity, inhibitor | – | 10 µM | inhibition | 73%
CCC(CC)C1CC12CCn1c2nc(=O)c2c(Cl)cccc21 (centres unmarked) | SMARCA2 | thermal stability, DSF | – | 100 µM | ΔTm | 1.4 °C
CC(C)c1ccccc1OCCOCC(O)CN1CCN(c2cccc(C(F)(F)F)c2)CC1 (centres unmarked) | DRD2 | enzyme activity, inhibitor | – | 10 µM | inhibition | 37.8%
CC(C)(C)n1nnc([C@H](CCCNC(=N)CCl)NC(=O)c2ccccc2C(=O)O)n1 | PADI2 | enzyme activity, inhibitor | – | – | kinact/KI | 1000 M⁻¹ s⁻¹
CC(=O)N[C@H]1CSSC[C@@H](C(=O)N[C@H](Cc2c[nH]c3ccccc23)C(N)=O)NC(=O)[C@@H](Cc2ccccc2)NC(=O)[C@H](CCCNC(=N)N)NC1=O | Melanocortin receptor 3 (MC3R, Homo sapiens, UniProt P41968) | cAMP, agonist | HEK293 | 3 min | Emax | 0%
NC1=NCC(c2cccc3ccccc23)OC1 (centres unmarked) | Beta-secretase 1 (BACE1, Homo sapiens, UniProt P56817) | thermal stability, DSF | – | 2.1 mM, pH 5.4 | ΔTm | 0.63 °C
Cc1ccc(C(=O)Nc2ccc(CN3CCN(C)CC3)c(C(F)(F)F)c2)cc1C#Cc1cnc2cccnn12 | MAST1 | enzyme activity, inhibitor | – | 23.5 nM | remaining activity | 95%
C[S+]([O-])c1ccc(-c2nc(-c3ccncc3)c(-c3ccc(F)cc3)[nH]2)cc1 (centres unmarked) | BPTF | thermal stability, DSF | – | 10 µM | ΔTm | 0.89 °C
NCCCC[C@H](NC(=O)[C@@H]1CCCN1C(=O)[C@@H]1CSSC[C@H](NC(=O)CNC(=O)CNC(=O)CN)C(=O)N[C@@H](Cc2ccc(O)cc2)C(=O)N[C@@H](Cc2ccccc2)C(=O)N[C@@H](CCC(N)=O)C(=O)N[C@@H](CC(N)=O)C(=O)N1)C(=O)NCC(N)=O | Vasopressin V2 receptor (AVPR2, Homo sapiens, UniProt P30518) | cAMP, agonist, TR-FRET | CHO-K1 | – | Emax | ~100%
Cc1cnc(NC2CCOCC2)nc1-n1cnc(C(=O)NC(CN)c2cc(F)cc(Cl)c2)c1 (centres unmarked) | Map2k4 | enzyme activity, inhibitor, radiometric | – | 1 µM | remaining activity | 63%
O=c1nc2n(c3cccc(Cl)c13)CC/C2=C\c1ccccc1 | SMARCA2 | thermal stability, DSF | – | 100 µM | ΔTm | 2.14 °C
CCCOc1ccc(OC)c(F)c1C(=O)c1ccc(C(=O)N[C@@H]2CNC[C@H]2NC(=O)c2ccc3[nH]ncc3c2)cc1 | Map2k4 | enzyme activity, inhibitor | – | 10 µM | remaining activity | 120%
CC(C)(C)n1nnc([C@H](CCCNC(=N)CCl)NC(=O)c2ccc(-c3ccccc3)cc2)n1 | PADI2 | enzyme activity, inhibitor | – | – | kinact/KI | 182 M⁻¹ s⁻¹
CCC(/C=C1\CCn2c1nc(=O)c1cc(OC)ccc12)CC | SMARCA2 | thermal stability, DSF | – | 100 µM | ΔTm | 0.14 °C
Cc1ccc(C(CS(=O)(=O)c2ccccc2)=NNC2=NC(=O)C(=NNc3ccc([N+](=O)[O-])cc3)S2)cc1 | BRAF V600E | enzyme activity, inhibitor, ATP luminescence | – | 1 µM | inhibition | 72%
CCC(/C=C1\CCn2c1nc(=O)c1ccc(OC)cc12)CC | SMARCA2 | thermal stability, DSF | – | 100 µM | ΔTm | 0 °C
Cc1cc2c(cc1N1C(=O)c3cccc4c(Cl)ccc(c34)C1=O)n(C)c(=O)n2C | BPTF | thermal stability, DSF | – | 10 µM | ΔTm | 0 °C
